Experimental data collected from several papers.
Each line is one published result; the experiments were not run side by side.
Target: Calcium/calmodulin-dependent protein kinase type 1G (CAMK1G, Homo sapiens, UniProt Q96NX5)

Compound | observed | mode | technique | tested at | quantity | result
O=C1Nc2ccc(Cl)cc2C1=Cc1cc(Cl)c(O)c(Cl)c1 | cell-free assay |  |  | 0.5 µM | remaining signal | 96.6%
Cc1ccc(C(=O)Nc2ccc(CN3CCN(C)CC3)c(C(F)(F)F)c2)cc1C#Cc1cnc2cccnn12 | cell-free assay |  |  | 23.5 nM | remaining signal | 95%
CC(C)(O)[C@H]1CC[C@H](Nc2ccc3ncc(-c4cccc(C(F)(F)F)c4)n3n2)CC1 | enzyme activity | inhibitor |  | 1 µM | remaining activity | 81.6%
O=C1NC(c2ccccn2)Sc2ccccc21 (stereo not drawn) | cell-free assay |  | competition with immobilised ligand | 1 µM | remaining binding | 100%
CN1CC(Oc2cnc(C#N)cc2-c2ccn3nc(NC(=O)C4CC4)cc3c2)C1 | enzyme activity | inhibitor |  | 1 µM | inhibition | -1%
Cc1sc(C(=O)NC2COC2)cc1-n1cc(NC(=O)Nc2c(F)cccc2Cl)cn1 | enzyme activity | inhibitor |  | 10 µM | remaining activity | 93.1%
N#CCCc1ccc2c(c1)-c1[nH]c3ccc([N+](=O)[O-])cc3c1CC(=O)N2 | cell-free assay |  |  | 0.5 µM | remaining signal | 103%
CO[C@@H](C)c1c(Nc2ccc([C@@H](N(C)C(=O)C3CCS(=O)(=O)CC3)C(F)(F)F)cc2)cnc2cc(Cl)nn12 | cell-free assay |  | competition with immobilised ligand | 1 µM | remaining binding | 100%
COc1cc(Cl)c(C(=O)N[C@@H](CN[C@H]2CC[C@@H](N)CC2)Cc2ccc(C#N)cc2)cc1-c1ccc(CN[C@H](C)c2ccc(C)cc2)o1 | enzyme activity | inhibitor |  | 1 µM | remaining activity | 99%
O=C(NCCCC1CCCCC1)c1ccc(CNC(=O)c2cnn(-c3ccccc3)c2C(F)(F)F)cc1 | cell-free assay |  | competition with immobilised ligand | 0.1 µM | remaining binding | 100%
COc1cc2c(Nc3ccc(Br)cc3F)ncnc2cc1OCC1CCN(C)CC1 | cell-free assay |  |  | 0.5 µM | remaining signal | 101%
c1ccc(N2CCN(Cc3nc4ccccc4[nH]3)CC2)nc1 | cell-free assay |  | competition with immobilised ligand | 1 µM | remaining binding | 100%
O=C(Nc1cnn(-c2csc(C(=O)NC3COC3)c2)c1)Nc1ccccc1Cl | enzyme activity | inhibitor |  | 5 µM | remaining activity | 94.2%
Cc1cc(NC(=O)c2cccc3cc(-c4cccc5[nH]nc(N)c45)ccc23)ccc1F | enzyme activity | inhibitor |  | 0.1 µM | activity vs control | 102%
Nc1ncnc2occ(-c3ccc(NC(=O)Nc4cc(C(F)(F)F)ccc4F)cc3)c12 | cell-free assay |  |  | 20 µM | remaining signal | 41%
